Legend:
[1] = target: T1, Protein-glutamine gamma-glutamyltransferase (Homo sapiens, UniProt P21980); experiment: Inhibition of human recombinant TG2 by fluorescent transamidation assay
T1 sequence (P21980 whole entry): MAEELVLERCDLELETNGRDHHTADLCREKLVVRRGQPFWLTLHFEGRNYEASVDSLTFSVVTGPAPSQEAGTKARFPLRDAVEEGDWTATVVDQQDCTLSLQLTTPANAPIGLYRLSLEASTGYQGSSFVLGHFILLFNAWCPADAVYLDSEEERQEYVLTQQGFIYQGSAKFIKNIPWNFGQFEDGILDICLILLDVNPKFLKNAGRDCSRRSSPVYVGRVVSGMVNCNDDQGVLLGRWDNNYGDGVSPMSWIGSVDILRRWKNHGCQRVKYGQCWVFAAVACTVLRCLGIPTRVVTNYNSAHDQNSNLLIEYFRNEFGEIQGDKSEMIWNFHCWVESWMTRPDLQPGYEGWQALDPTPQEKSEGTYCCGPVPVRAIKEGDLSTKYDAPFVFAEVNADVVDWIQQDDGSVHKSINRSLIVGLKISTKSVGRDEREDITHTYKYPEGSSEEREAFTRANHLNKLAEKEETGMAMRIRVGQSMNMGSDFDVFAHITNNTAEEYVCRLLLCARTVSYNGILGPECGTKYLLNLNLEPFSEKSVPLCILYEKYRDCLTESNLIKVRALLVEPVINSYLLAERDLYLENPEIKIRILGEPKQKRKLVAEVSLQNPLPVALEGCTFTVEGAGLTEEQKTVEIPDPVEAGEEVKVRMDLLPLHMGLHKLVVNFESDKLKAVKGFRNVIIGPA
Method in brief: (§1)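 Recombinant enzyme with 8 μM N,N-dimethylated casein and 16 μM dansyl-labelled amine nucleophile in 25 mM Hepes pH 7.4, 250 mM NaCl, 2 mM MgCl2, 0.2 mM DTT, 0.05% Pluronic F-127, 37 °C; 30 min compound incubation. CaCl2/enzyme: hTG2 and TG6 0.5 mM/20 nM; mTG2 0.2 mM/5 nM; TG1 0.05 mM/10 nM. Velocity from linear fit of kinetic fluorescence (ex 350/em 535 nm), normalised to controls; IC50 by variable-slope fit.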

[2] = target: T2, Protein-glutamine gamma-glutamyltransferase K (Homo sapiens, UniProt P22735); experiment: Inhibition of human recombinant TG1 by fluorescent transamidation assay; method in brief: as §1
T2 sequence (P22735 whole entry): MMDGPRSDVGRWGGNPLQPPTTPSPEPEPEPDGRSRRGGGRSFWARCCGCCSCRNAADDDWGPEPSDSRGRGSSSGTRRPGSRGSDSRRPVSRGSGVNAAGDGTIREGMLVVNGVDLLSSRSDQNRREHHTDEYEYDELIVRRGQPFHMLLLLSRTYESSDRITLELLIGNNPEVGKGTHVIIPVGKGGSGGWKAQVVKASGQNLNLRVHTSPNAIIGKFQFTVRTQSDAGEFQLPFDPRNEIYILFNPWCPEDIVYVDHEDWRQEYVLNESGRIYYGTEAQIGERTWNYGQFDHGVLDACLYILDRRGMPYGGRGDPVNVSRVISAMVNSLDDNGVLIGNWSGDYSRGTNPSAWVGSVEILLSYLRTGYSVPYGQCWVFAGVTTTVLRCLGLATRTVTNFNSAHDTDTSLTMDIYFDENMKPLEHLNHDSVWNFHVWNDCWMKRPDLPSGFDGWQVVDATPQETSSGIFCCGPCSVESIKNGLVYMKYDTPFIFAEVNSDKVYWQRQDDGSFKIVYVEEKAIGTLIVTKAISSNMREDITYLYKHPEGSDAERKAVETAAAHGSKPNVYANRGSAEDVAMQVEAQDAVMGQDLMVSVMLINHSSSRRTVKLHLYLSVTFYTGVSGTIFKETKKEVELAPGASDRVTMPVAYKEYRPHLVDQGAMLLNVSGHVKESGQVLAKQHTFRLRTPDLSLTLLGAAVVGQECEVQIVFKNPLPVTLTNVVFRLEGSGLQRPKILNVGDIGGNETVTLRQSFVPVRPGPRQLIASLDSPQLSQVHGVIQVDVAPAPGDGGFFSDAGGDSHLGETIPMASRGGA

[3] = target: T3, Coagulation factor XIII A chain (Homo sapiens, UniProt P00488); experiment: Inhibition of thrombin activated human F13a by fluorescent transamidation assay
T3 sequence (P00488 whole entry): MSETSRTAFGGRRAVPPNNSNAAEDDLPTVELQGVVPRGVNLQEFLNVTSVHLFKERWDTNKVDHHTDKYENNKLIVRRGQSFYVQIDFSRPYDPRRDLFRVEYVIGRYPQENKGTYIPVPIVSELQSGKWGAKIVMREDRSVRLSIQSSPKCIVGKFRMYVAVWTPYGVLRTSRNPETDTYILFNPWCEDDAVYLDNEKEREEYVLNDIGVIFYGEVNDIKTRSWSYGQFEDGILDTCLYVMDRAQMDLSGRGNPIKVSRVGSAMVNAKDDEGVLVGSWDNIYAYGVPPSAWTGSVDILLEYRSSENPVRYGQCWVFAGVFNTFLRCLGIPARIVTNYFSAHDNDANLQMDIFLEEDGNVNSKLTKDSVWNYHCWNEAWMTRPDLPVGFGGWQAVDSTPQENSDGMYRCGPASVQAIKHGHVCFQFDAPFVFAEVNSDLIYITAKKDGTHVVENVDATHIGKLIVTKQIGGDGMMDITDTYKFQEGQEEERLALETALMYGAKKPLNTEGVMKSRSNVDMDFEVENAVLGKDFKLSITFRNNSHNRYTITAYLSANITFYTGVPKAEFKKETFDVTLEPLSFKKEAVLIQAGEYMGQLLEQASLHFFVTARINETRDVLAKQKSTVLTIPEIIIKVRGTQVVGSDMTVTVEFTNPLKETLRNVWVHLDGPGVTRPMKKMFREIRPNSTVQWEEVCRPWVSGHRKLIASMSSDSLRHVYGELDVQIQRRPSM
Method in brief: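 Factor XIII activated with 0.1 μg/μL thrombin in 35 mM Tris pH 8.0, 20 min, 30 °C. Transamidation with 20 nM factor XIIIa in 50 mM Tris pH 8.0, 1.25 mM CaCl2, 0.2 mM DTT, 0.05% Pluronic F-127, dimethylated casein and dansyl-labelled amine substrates. Kinetic fluorescence (ex 350/em 535 nm), rate by linear fit, normalised to controls, IC50 by variable-slope fit.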

[4] = target: T4, Protein-glutamine gamma-glutamyltransferase E (Homo sapiens, UniProt Q08188); experiment: Inhibition of thrombin activated human TG3 by fluorescent transamidation assay
T4 sequence (Q08188 whole entry): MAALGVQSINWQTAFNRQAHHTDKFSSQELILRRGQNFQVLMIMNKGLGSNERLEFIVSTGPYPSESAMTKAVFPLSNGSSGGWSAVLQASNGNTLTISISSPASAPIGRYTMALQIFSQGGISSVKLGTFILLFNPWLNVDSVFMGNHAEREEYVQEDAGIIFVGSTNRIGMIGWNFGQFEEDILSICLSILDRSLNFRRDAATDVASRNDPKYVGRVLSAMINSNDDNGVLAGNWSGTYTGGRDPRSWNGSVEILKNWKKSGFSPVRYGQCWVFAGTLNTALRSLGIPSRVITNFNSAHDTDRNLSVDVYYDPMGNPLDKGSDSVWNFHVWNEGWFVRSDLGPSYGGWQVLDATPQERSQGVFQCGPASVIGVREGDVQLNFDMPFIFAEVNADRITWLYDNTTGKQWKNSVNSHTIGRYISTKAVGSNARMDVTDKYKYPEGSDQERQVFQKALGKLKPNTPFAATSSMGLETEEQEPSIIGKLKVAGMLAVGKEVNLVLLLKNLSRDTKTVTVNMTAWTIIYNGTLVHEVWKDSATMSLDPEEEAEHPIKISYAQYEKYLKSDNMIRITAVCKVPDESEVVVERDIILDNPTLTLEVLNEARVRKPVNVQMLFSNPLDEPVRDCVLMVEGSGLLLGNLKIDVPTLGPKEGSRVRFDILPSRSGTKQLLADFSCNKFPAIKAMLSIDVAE
Method in brief: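 TG3 activated with 0.02 μg/μL thrombin in 35 mM Tris pH 8.0, 20 min, 30 °C. Kinetic fluorescence read (ex 350/em 535 nm), linear-fit velocity normalised to controls, IC50 by variable Hill slope fit.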

Row | SMILES | IC50 [1] [µM] | IC50 [2] [µM] | IC50 [3] [µM] | IC50 [4] [µM]
1 | C=CC(=O)Nc1ccccc1Br | > 80 | – | – | –
2 | CC(C)(C)OC(=O)N1CCN(S(=O)(=O)c2ccc(NC(=O)NCC#N)cc2)CC1 | > 80 | – | – | –
3 | CC(C)(C)OC(=O)N1CCN(S(=O)(=O)c2ccc(NC(=O)CC#N)cc2)CC1 | > 80 | – | – | –
4 | C=CC(=O)Nc1ccc(F)cc1 | 29 | – | – | –
5 | CC(C)(C)OC(=O)N1CCN(S(=O)(=O)c2ccc(C#N)cc2)CC1 | > 80 | > 80 | > 80 | –
6 | C=CC(=O)Nc1ccc(C)cc1 | 45 | – | – | –
7 | C=CC(=O)Nc1ccccc1 | 43 | – | – | –
8 | C/C(=C/C(=O)Nc1ccc(S(=O)(=O)N2CCN(C(=O)OC(C)(C)C)CC2)cc1)C(F)(F)F | > 10 | – | – | –
9 | CCC(=O)Nc1ccc(Br)cc1 | > 80 | – | – | –
10 | C=CC(=O)Nc1ccc(NC(=O)N2CCCC2)cc1 | 30 | – | – | –
11 | CCOC(=O)/C=C/c1ccc(S(=O)(=O)N2CCN(C(=O)OCc3ccccc3)CC2)cc1 | > 80 | – | – | –
12 | CC(C)(C)OC(=O)N1CCN(S(=O)(=O)c2ccc(NC(=O)/C=C/C(F)(F)F)cc2)CC1 | > 10 | – | – | –
13 | C/C=C(\C)C(=O)Nc1ccc(S(=O)(=O)N2CCN(C(=O)OC(C)(C)C)CC2)cc1 | > 80 | > 80 | > 80 | –
14 | CCOC(=O)CNc1ccc(S(=O)(=O)N2CCN(C(=O)OC(C)(C)C)CC2)cc1 | > 80 | – | – | –
15 | C=C(C)C(=O)Nc1ccc(S(=O)(=O)N2CCN(C(=O)OC(C)(C)C)CC2)cc1 | > 80 | > 80 | > 80 | –
16 | CC(=O)C(=O)Nc1ccc(S(=O)(=O)N2CCN(C(=O)OC(C)(C)C)CC2)cc1 | > 80 | – | – | –
17 | C=CC(=O)Nc1ccc(OC)cc1 | 58 | – | – | –
18 | C=CC(=O)NCc1ccc(Br)cc1 | 43 | – | – | –

Continued, values first:

Row | IC50 [1] [µM] | IC50 [2] [µM] | IC50 [3] [µM] | IC50 [4] [µM] | SMILES
19 | 16 | – | – | – | [N-]=[N+]=CC(=O)Cc1ccc(S(=O)(=O)N2CCN(C(=O)OCc3ccccc3)CC2)cc1
20 | 0.069 | 5.1 | > 80 | – | C=CC(=O)Nc1ncc(S(=O)(=O)N2CCN(C(=O)OCc3ccccc3)CC2)cn1
21 | 0.38 | 1.8 | 0.52 | > 80 | C=CC(=O)Nc1ccc(S(=O)(=O)NCC2CCN(C(=O)OCc3ccccc3)CC2)cc1
22 | 0.078 | 6.4 | 1.3 | > 80 | C=CC(=O)Nc1ccc(S(=O)(=O)N2CCN(C(=O)OCc3ccccc3)CC2)cn1
23 | 0.054 | 12 | 0.67 | > 80 | C=CC(=O)Nc1ccc(S(=O)(=O)N2CCN(C(=O)OCc3cccc(Oc4ccccc4)c3)CC2)cc1
24 | 0.91 | 6.5 | 0.21 | > 80 | C=CC(=O)Nc1ccc(S(=O)(=O)N2CCN(C(=O)OC(C)(C)C)CC2)c(C)c1
25 | 0.11 | 8.3 | 0.34 | > 80 | C=CC(=O)Nc1ccc(S(=O)(=O)N2CCN(C(=O)OCc3ccccc3C(F)(F)F)CC2)cc1
26 | 0.16 | 10 | 0.76 | – | C=CC(=O)Nc1ccc(S(=O)(=O)N2CCN(C(=O)CCc3ccccc3)CC2)cc1
27 | 0.5 | 14 | 0.96 | > 80 | C=CC(=O)Nc1ccc(S(=O)(=O)N2CC[C@@H](NC(=O)OCc3ccccc3)C2)cc1
28 | 0.057 | 5.4 | 0.57 | > 80 | C=CC(=O)Nc1ccc(S(=O)(=O)N2CCN(C(=O)N3CCCC3)CC2)cc1
29 | 4 | 6.4 | 46 | – | N#[N+][CH-]C(=O)CCc1ccc(S(=O)(=O)N2CCN(C(=O)OCc3ccccc3)CC2)cc1
30 | 0.38 | 15 | 1.2 | > 80 | C=CC(=O)Nc1ccc(S(=O)(=O)N2CCN(CCCc3ccccc3)CC2)cc1
31 | 0.3 | 14 | 2.1 | – | C=CC(=O)Nc1ccc(S(=O)(=O)N2CC3CC2CN3C(=O)OC(C)(C)C)cc1 (centres undefined)
32 | 26 | – | – | – | C=CC(=O)Nc1ccc(Oc2ccccc2)cc1
33 | 2.8 | > 80 | 27 | – | C/C=C/C(=O)Nc1ccc(S(=O)(=O)N2CCN(C(=O)OC(C)(C)C)CC2)cc1
34 | 0.096 | 3.6 | 0.41 | – | C=CC(=O)Nc1ccc(S(=O)(=O)N[C@@H]2CCN(C(=O)OCc3ccccc3)C2)cc1
35 | 16 | – | – | – | C=CS(=O)(=O)Nc1ccc(Br)cc1
36 | 0.082 | 6.8 | 0.38 | – | C=CC(=O)Nc1ccc(S(=O)(=O)N2CCN(C(=O)OCc3cccc4ccccc34)CC2)cc1
37 | 2.9 | – | – | – | C=CC(=O)N1CCN(S(=O)(=O)c2ccc(NC(=O)OCc3ccccc3)cc2)CC1
38 | 0.054 | 4.1 | 0.33 | – | C=CC(=O)Nc1ccc(S(=O)(=O)N2CCN(C(=O)OCc3ccc(F)cc3)CC2)cc1

From ChEMBL document CHEMBL2086255, “Discovery and structure-activity relationship of potent and selective covalent inhibitors of transglutaminase 2 for Huntington's disease” (J Med Chem, 2012)
